# Compounds with a hit are over-represented: about 4.9% of the library has one in this group of screens.
# CHT PAM: allosterically activates the human high affinity choline transporter. CHT-expressing cells, membrane potential dye, choline EC20; hits give high values; LV-AA mutant CHT in HEK293 cells. B-score at 10 µM. 310,000 compounds, 0.49% hits;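 active means initial fluorescence not abnormally high and integrated response B-score, plate-corrected, over 3 SD above library mean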
# Target sequence (Q9GZV3 whole entry, looked up): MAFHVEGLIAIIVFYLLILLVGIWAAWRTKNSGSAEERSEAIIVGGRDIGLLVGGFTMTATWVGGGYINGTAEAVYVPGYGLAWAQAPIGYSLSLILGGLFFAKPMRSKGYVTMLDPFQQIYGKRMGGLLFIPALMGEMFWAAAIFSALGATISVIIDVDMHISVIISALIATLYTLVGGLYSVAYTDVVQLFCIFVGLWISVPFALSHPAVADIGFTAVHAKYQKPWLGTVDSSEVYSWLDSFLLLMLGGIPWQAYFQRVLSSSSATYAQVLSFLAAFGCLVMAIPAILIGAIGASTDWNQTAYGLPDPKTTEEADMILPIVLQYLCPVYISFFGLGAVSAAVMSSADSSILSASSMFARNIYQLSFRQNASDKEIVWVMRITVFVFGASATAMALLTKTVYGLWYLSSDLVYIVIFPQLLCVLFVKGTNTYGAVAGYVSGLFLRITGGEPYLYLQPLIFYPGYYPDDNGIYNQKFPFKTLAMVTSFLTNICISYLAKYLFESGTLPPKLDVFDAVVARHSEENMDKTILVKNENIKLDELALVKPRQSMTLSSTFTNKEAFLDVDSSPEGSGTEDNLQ
# Lipid droplet: modulators of hepatic lipid droplet formation | AML12 mouse hepatocytes, oleate lipid droplets, BODIPY imaging | inhibition, % at 6.5 µM | 240,000 compounds, 0.4% hits | AID 1656;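 active means lipid droplet intensity inhibited by at least 50%, with more than 500 cells counted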
#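 Assay system: AML12 mouse liver cells | Compound dosing: One dose, 6.5 µM compound | Read-out basis: Droplet intensity reduction, % inhibition | Measured by: Fluorescence imaging, 20x objective, two fields per well | Schedule: Overnight treatment with compound plus oleate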
# CHT inh: inhibits the human high affinity choline transporter | B-score at 10 µM | 310,000 compounds, 0.86% hits | Q9GZV3 | CHT-expressing cells, membrane potential dye, choline response; hits give low values | AID 488975;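 active means B-score over 3 SD under the library average, and starting fluorescence ratio not unusually high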;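 further: choline stimulus applied at its EC90 after an EC20 pre-addition; B-score computed on integrated fluorescence ratio after choline addition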
# PHOSPHO1 inh: PHOSPHO1 (human) inhibition; Q8TCT1; recombinant PHOSPHO1, absorbance phosphatase assay; inhibition, % at 13.3 µM; 290,000 compounds, 1.1% hits; AID 1565; in the data active means inhibition above about 60%
# HSF-1 act: increases HSF-1 driven luciferase reporter signal | activation, % at 9 µM | AID 504408 | NIH3T3-HGL HSF-1 luciferase reporter, MG132, 8 h; 100% = twice DMSO control signal | 300,000 compounds, 1.7% hits;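 active means mean replicate activation of at least 50% with a set share of replicates each reaching 50%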;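 further: 0% = median of the neutral control wells and 100% = twice that signal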
# HSF1 inh: HSF1 inhibition; activity change, negative = inhibition, % at 7.5 µM (by protocol); 300,000 compounds, 0.77% hits; NIH3T3-HGL HSE-luciferase, MG132-induced, luminescence 8 h; hits give low values; AID 2098;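 active means more than half of replicate wells show activity change below -50%, luminescence cut by over half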;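 further: luciferase reports HSF-1 transcriptional activity via heat shock element; 0% = median of DMSO wells and -100% = zero luminescence signal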
# CHT inh conf: human CHT inhibition, confirmatory screen; 2,400 compounds, 70% hits; CHT-expressing cells, choline membrane potential dye; LV-to-AA substituted CHT, HEK293 cells; AID 493221; CHT activity remaining % of control (hits give low values), % at 10 µM; shares compounds with CHT inh;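 active means choline transporter activity left, mean of duplicates at 10 µM, below buffer-only control mean minus 3 SD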;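 further: depolarization triggered by choline at its EC90 following an EC20 pre-addition; 0% = hemicholinium-3 full block and 100% = buffer-only control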
# HEK293 MPD ctr: counter-screen for CHT inhibitors: effect in parental HEK293 cells; shares compounds with CHT inh; 2,400 compounds, 4% hits; AID 493222; membrane potential dye, choline response; active = decrease or increase beyond buffer ±3SD; membrane potential ratio readout (active if shifted either direction beyond buffer ±3SD; no single direction) at 10 µM;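 further: parental cells lack the transporter so any hit is non-specific; ratio is peak minus trough fluorescence over baseline after EC90 choline challenge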
# The depositor's hits bear a star; i = inactive; x = no result given.
SMILES,CHT PAM,Lipid droplet,CHT inh,PHOSPHO1 inh,HSF-1 act,HSF1 inh,CHT inh conf,HEK293 MPD ctr
COC(OC)c1nc(SCC(=O)Nc2cccc(Cl)c2)ncc1C(=O)O,i,-4,i,33,-3,-12,x,x
Cc1nc(N2CCCCC2C)c2c(C)c(C(=O)Nc3ccccc3C(F)(F)F)sc2n1 (configuration not stated),i,-7,-7.5*,-20,23,10,i,i
COc1ccc(N2CCN(C3CCCN(C(=O)c4ccoc4)C3)CC2)cc1 (configuration not stated),i,1,i,53,19,1,x,x
O=C(Nc1cccnc1)c1ccc(COc2ccccc2Cl)o1,i,x,-7.3*,46,-12,-4,56%*,i
CCOC(=O)c1c(NC(=O)Cn2cnc([N+](=O)[O-])n2)sc2c1CCCC2,i,4,i,-8,10,3,x,x
COCCCNC(=O)c1cc(-c2cccnc2)nc2ccccc12,i,-22,i,22,-2,-6,x,x
CCCCn1c(=O)n(Cc2cccc(F)c2)c(=O)c2c1ncn2Cc1ccco1,i,-13,-12*,13,11,-5,53%*,i
COc1ccc(CC(=O)OCC(=O)NCCNC(=O)COC(=O)Cc2ccc(OC)cc2)cc1,i,x,i,x,11,-4,x,x
Cc1c(C(=O)C(=O)NCCC2=CCCCC2)c2ccccc2n1C,i,24,i,0,16,13,x,x
COc1cc(NC(=O)C2CCN(S(=O)(=O)c3ccc(N4CCCC4=O)cc3)CC2)cc(OC)c1,i,-29,i,37,1,-2,x,x
CCCN1CCC(N2CCN(c3ccccc3OC)CC2)CC1,x,x,x,3,x,x,x,x
COc1cc(CNCCc2ccccc2)cc(Br)c1OCC(=O)Nc1ccccc1C,i,-2,-8.4*,66*,3,5,43%*,i
CCN(CC)c1ccc(NC(=O)CNCc2ccccc2Cl)c(C)c1,i,-16,-5.2*,20,18,4,57%*,i
O=c1c2ccccc2n(Cc2ccc(Cl)cc2)c(=O)n1Cc1ccco1,i,17,i,-35,-9,0,x,x
CC(C)Cn1c(=S)[nH]c2cc(Cl)ccc21,i,9,i,-2,-10,-10,x,x
CC1CCN(CC(=O)Nc2cccc(C(=O)Nc3cccc(C(F)(F)F)c3)c2)CC1,i,-13,-6.4*,17,-6,0,44%*,i
Cc1ccc(CN2CC(C(=O)Nc3ccc(S(=O)(=O)Nc4cc(C)nc(C)n4)cc3)CC2=O)cc1 (configuration not stated),i,x,i,10,-9,-10,x,x
O=C(CSc1nc(C(F)(F)F)cc(=O)[nH]1)Nc1cccc2ccccc12,i,x,-5.4*,x,-12,4,40%*,i
Cc1sc[n+](CC(=O)c2ccc(Br)cc2)c1C,i,15,-13*,27,6,1,24%*,i
Clc1ccc(-c2cc(-c3ccccc3)on2)cc1,i,x,i,x,x,x,x,x
COc1ccccc1CC(Cc1nc2ccccc2[nH]1)c1nc2ccccc2[nH]1 (configuration not stated),i,-28,-8.6*,28,2,2,36%*,i
CC(NC(=O)Cn1nc(-c2ccccc2)c2ccccc2c1=O)c1ccccc1 (configuration not stated),i,x,-5.2*,37,21,3,69%*,i
CCOC(=O)c1sc(NC(=O)CSc2nc3c(c(=O)n2-c2ccc(C)cc2)SCC3)c(C(=O)OCC)c1C,i,21,-7*,1,-21,-7,69%*,i
Oc1ccccc1C(=S)N1CCCCC1,i,x,i,41,3,-5,x,x
O=C(Nc1ccccc1Br)C1CCCN1S(=O)(=O)c1cccc2nsnc12 (configuration not stated),i,3,-7.9*,40,-17,1,23%*,i
SMILES,CHT PAM,Lipid droplet,CHT inh,PHOSPHO1 inh,HSF-1 act,HSF1 inh,CHT inh conf,HEK293 MPD ctr
Fc1ccc(OCCOCCOc2cccc3[nH]ccc23)cc1,i,1,-5.3*,20,27,6,i,i
O=C(O)c1ccc2c(c1)N(Cc1ccc(F)cc1)C(=O)c1ccccc1S2,i,15,-5.2*,24,15,-1,64%*,i
Cc1ncoc1C(=O)Nc1ccc(Oc2ccccc2)cc1,i,x,-6*,2,52*,28,57%*,i
COC(=O)Cn1c(CN2CCN(c3ccc(F)cc3)CC2)nc2c1c(=O)n(C)c(=O)n2C,i,x,-11*,6,-27,-13,-12%*,i
S=c1nc(-c2cc(Cl)cc(Cl)c2)[nH][nH]1,i,4,-5.8*,20,-14,-4,32%*,i
COc1ccc(C(CNC(=O)c2cc(S(=O)(=O)NCc3ccccc3)ccc2C)N2CCOCC2)cc1 (configuration not stated),i,x,-10*,x,-1,-5,19%*,i
CC(NC(=O)Nc1nnc(C(F)(F)F)s1)(C(F)(F)F)C(F)(F)F,i,x,i,10,-5,-14,x,x
O=C(/C=C/c1cn(-c2ccccc2)nc1-c1cccs1)NCCN1CCOCC1,i,13,-7.1*,24,24,6,i,i
O=C(NC1CCCCC1)N(Cc1ccccc1)Cc1ccco1,i,-10,-5.6*,-3,5,9,70%*,i
COc1ccc(/C=C/C(=O)Oc2cc(O)cc(O)c2)cc1,i,-1,-6.6*,16,15,9,i,i
C=CCn1c(CSc2nc3ccccc3s2)nnc1SCC(=O)NCc1ccccc1,i,x,-5.6*,25,-3,3,62%*,i
Cc1nn(C)cc1/C=N/NC(=O)c1ccc2c(c1)OCO2,i,x,i,10,-2,6,x,x
Cc1ccc2sc(NC(=O)CSc3nc(C)cc(C)c3C#N)nc2c1,i,x,i,20,-44,-20,x,x
Cc1cc(Cl)ccc1OCCNC(=S)NC(=O)c1cccnc1,i,-1,i,41,-17,-10,x,x
O=C(Nc1ccc(S(=O)(=O)Nc2cnc3ccccc3n2)cc1)c1ccc(Cl)c([N+](=O)[O-])c1,i,1,-6.1*,x,2,2,60%*,i
